Measured values published in ChEMBL document CHEMBL4477166, “18β-Glycyrrhetinic Acid Derivatives Possessing a Trihydroxylated A Ring Are Potent Gram-Positive Antibacterial Agents” (2016).
In brackets after ≈: the same amount, converted by molar mass. Activity calls are given as the source filed them. The calls are words filed in the database; no cut-off is given here.

Assays:
Pseudomonas aeruginosa [1] = assay: Antibacterial activity against Pseudomonas aeruginosa at 100 uM measured after 5 to 6 hrs by microdilution assay; format: functional, organism-based
Staphylococcus aureus [2] = assay: Antibacterial activity against Staphylococcus aureus ATCC 25923 by microdilution assay; format: functional
How it was run: (§1)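 Turbidimetric broth microdilution. Log-phase cells were washed and resuspended in broth (LB at 37 °C for B. subtilis and S. aureus; oat bran broth at 28 °C for S. scabies) and seeded at 1 × 10⁵ CFU/mL. Twofold serial dilutions were made with DMSO ≤1% (v/v). A620 was read, then plates were incubated with vigorous shaking. MIC was the lowest concentration with no apparent growth versus vehicle-only medium without cells. Run in triplicate.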

Streptomyces scabiei = assay: Antibacterial activity against Streptomyces scabiei CGMCC4.7610246 by microdilution assay; format: functional; how it was run: as §1
Bacillus subtilis = assay: Antibacterial activity against Bacillus subtilis ATCC 6051 by microdilution assay; format: functional; how it was run: as §1
Escherichia coli = assay: Antibacterial activity against Escherichia coli at 100 uM measured after 5 to 6 hrs by microdilution assay; format: functional, organism-based
Staphylococcus aureus [3] = assay: Antibacterial activity against methicillin-resistant Staphylococcus aureus by microdilution assay; format: functional
How it was run: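 Log-phase cells seeded at 1 × 10⁵ CFU/mL. Twofold serial dilutions made in broth with DMSO cosolvent, at most 1% v/v. Turbidity read at 620 nm before and after incubation with vigorous shaking. MIC is the lowest concentration with no apparent growth versus the medium-plus-vehicle control. Run in triplicate.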

Pseudomonas aeruginosa [4] = assay: Antibacterial activity against multi-drug resistant Pseudomonas aeruginosa at 100 uM measured after 5 to 6 hrs by microdilution assay; format: functional, organism-based
How it was run: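 Log-phase cells seeded at 1 × 10⁵ CFU/mL. Single-dose screen at 100 μM, with DMSO cosolvent at most 1% v/v. Growth measured turbidimetrically at 620 nm, before and after incubation with vigorous shaking.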

Row | SMILES | Activity (Pseudomonas aeruginosa [1]) | MIC (Staphylococcus aureus [2]) [µg/mL] | MIC (Streptomyces scabiei) [µg/mL] | MIC (Bacillus subtilis) [µg/mL] | Activity (Escherichia coli) | MIC (Staphylococcus aureus [3]) [µg/mL] | Activity (Pseudomonas aeruginosa [4])
1 | CC1(C)[C@@H](O)[C@@H](O)[C@H](O)[C@]2(C)[C@H]3C(=O)C=C4[C@@H]5C[C@@](C)(C(=O)OCc6ccc([N+](=O)[O-])cc6)CC[C@]5(C)CC[C@@]4(C)[C@]3(C)CC[C@@H]12 | inactive | > 50 | > 50 | > 50 | inactive | > 50 | inactive
2 | CCCCOC(=O)[C@@]1(C)CC[C@]2(C)CC[C@]3(C)C(=CC(=O)[C@@H]4[C@@]5(C)[C@@H](O)[C@H](O)[C@H](O)C(C)(C)[C@@H]5CC[C@]43C)[C@@H]2C1 | inactive | > 35.7 | 4.4 (≈ 7.87 µM) | > 35.7 | inactive | 4 (≈ 7.16 µM) | inactive
3 | CC1(C)[C@@H](O)[C@@H](O)[C@H](O)[C@]2(C)[C@H]3CC=C4[C@@H]5C[C@@](C)(C(=O)OCc6ccccc6[N+](=O)[O-])CC[C@]5(C)CC[C@@]4(C)[C@]3(C)CC[C@@H]12 | inactive | > 50 | > 50 | > 50 | inactive | > 50 | inactive
4 | CC1(C)[C@@H](O)CC[C@]2(C)[C@H]3CC=C4[C@@H]5C[C@@](C)(C(=O)OCc6ccccc6)CC[C@]5(C)CC[C@@]4(C)[C@]3(C)CC[C@@H]12 | inactive | > 50 | > 50 | > 50 | inactive | > 50 | inactive
5 | CCCCCOC(=O)[C@@]1(C)CC[C@]2(C)CC[C@]3(C)C(=CC(=O)[C@@H]4[C@@]5(C)[C@@H](O)[C@H](O)[C@H](O)C(C)(C)[C@@H]5CC[C@]43C)[C@@H]2C1 | inactive | > 50 | > 50 | > 50 | inactive | > 50 | inactive
6 | CC1(C)[C@@H](O)[C@@H](O)[C@H](O)[C@]2(C)[C@H]3C(=O)C=C4[C@@H]5C[C@@](C)(C(=O)OCc6ccc(Cl)cc6)CC[C@]5(C)CC[C@@]4(C)[C@]3(C)CC[C@@H]12 | inactive | > 50 | > 50 | > 50 | inactive | > 50 | inactive
7 | CCOC(=O)[C@@]1(C)CC[C@]2(C)CC[C@]3(C)C(=CC(=O)[C@@H]4[C@@]5(C)[C@@H](O)[C@H](O)[C@H](O)C(C)(C)[C@@H]5CC[C@]43C)[C@@H]2C1 | inactive | 4.2 (≈ 7.91 µM) | 2.1 (≈ 3.96 µM) | 16.9 (≈ 31.8 µM) | inactive | 4 (≈ 7.54 µM) | inactive
8 | CC1(C)S[C@@H]2[C@H](NC(=O)[C@H](N)c3ccccc3)C(=O)N2[C@H]1C(=O)O [AMPICILLIN] |  | 1.4 (≈ 4.01 µM) |  |  |  |  | 
9 | CC1(C)[C@@H](O)[C@@H](O)[C@H](O)[C@]2(C)[C@H]3CC=C4[C@@H]5C[C@@](C)(C(=O)OCc6ccc([N+](=O)[O-])cc6)CC[C@]5(C)CC[C@@]4(C)[C@]3(C)CC[C@@H]12 | inactive | > 50 | > 50 | > 50 | inactive | > 50 | inactive
10 | CC1(C)[C@@H](O)[C@@H]2O[C@@H]2[C@]2(C)[C@H]3C(=O)C=C4[C@@H]5C[C@@](C)(C(=O)OCc6ccccc6)CC[C@]5(C)CC[C@@]4(C)[C@]3(C)CC[C@@H]12 | inactive | > 50 | > 50 | > 50 | inactive | > 50 | inactive
11 | CCCCCOC(=O)[C@@]1(C)CC[C@]2(C)CC[C@]3(C)C(=CC[C@@H]4[C@@]5(C)[C@@H](O)[C@H](O)[C@H](O)C(C)(C)[C@@H]5CC[C@]43C)[C@@H]2C1 | inactive | > 50 | > 50 | > 50 | inactive | > 50 | inactive
12 | CCCCOC(=O)[C@@]1(C)CC[C@]2(C)CC[C@]3(C)C(=CC[C@@H]4[C@@]5(C)[C@@H](O)[C@H](O)[C@H](O)C(C)(C)[C@@H]5CC[C@]43C)[C@@H]2C1 | inactive | > 34.8 | 4.3 (≈ 7.89 µM) | > 34.8 | inactive | > 32 | inactive
13 | CC1(C)[C@@H](O)[C@@H]2O[C@@H]2[C@]2(C)[C@H]3CC=C4[C@@H]5C[C@@](C)(C(=O)OCc6ccccc6)CC[C@]5(C)CC[C@@]4(C)[C@]3(C)CC[C@@H]12 | inactive | > 50 | > 50 | > 50 | inactive | > 50 | inactive
14 | CC1(C)[C@H](O)[C@@H](O)[C@H](O)[C@]2(C)[C@H]3C(=O)C=C4[C@@H]5C[C@@](C)(C(=O)OCc6ccccc6)CC[C@]5(C)CC[C@@]4(C)[C@]3(C)CC[C@@H]12 | inactive | > 37.8 | > 37.8 | > 37.8 | inactive | 4 (≈ 6.75 µM) | inactive
15 | CC1(C)[C@@H](O)CC[C@]2(C)[C@H]3C(=O)C=C4[C@@H]5C[C@@](C)(C(=O)OCc6ccccc6)CC[C@]5(C)CC[C@@]4(C)[C@]3(C)CC[C@@H]12 | inactive | > 50 | > 50 | > 50 | inactive | > 50 | inactive
16 | CC1(C)C(=O)[C@@H]2O[C@@H]2[C@]2(C)[C@H]3CC=C4[C@@H]5C[C@@](C)(C(=O)OCc6ccccc6)CC[C@]5(C)CC[C@@]4(C)[C@]3(C)CC[C@@H]12 | inactive | > 50 | > 50 | > 50 | inactive | > 50 | inactive
17 | CC1(C)[C@@H](O)CC[C@]2(C)[C@H]3CC=C4[C@@H]5C[C@@](C)(C(=O)O)CC[C@]5(C)CC[C@@]4(C)[C@]3(C)CC[C@@H]12 | inactive | > 50 | > 50 | > 50 | inactive | > 50 | inactive
18 | CC1(C)C(=O)C=C[C@]2(C)[C@H]3C(=O)C=C4[C@@H]5C[C@@](C)(C(=O)OCc6ccccc6)CC[C@]5(C)CC[C@@]4(C)[C@]3(C)CC[C@@H]12 | inactive | > 50 | > 50 | > 50 | inactive | > 50 | inactive
19 | CC1(C)[C@H](O)[C@@H](O)[C@H](O)[C@]2(C)[C@H]3C(=O)C=C4[C@@H]5C[C@@](C)(C(=O)O)CC[C@]5(C)CC[C@@]4(C)[C@]3(C)CC[C@@H]12 | inactive | > 50 | > 50 | > 50 | inactive | > 50 | inactive
20 | CC1(C)[C@@H](O)[C@@H](O)[C@H](O)[C@]2(C)[C@H]3CC=C4[C@@H]5C[C@@](C)(C(=O)OCc6ccc(Cl)cc6)CC[C@]5(C)CC[C@@]4(C)[C@]3(C)CC[C@@H]12 | inactive | > 50 | > 50 | > 50 | inactive | > 50 | inactive
21 | CC1(C)[C@H](O)[C@@H]2O[C@@H]2[C@]2(C)[C@H]3C(=O)C=C4[C@@H]5C[C@@](C)(C(=O)OCc6ccccc6)CC[C@]5(C)CC[C@@]4(C)[C@]3(C)CC[C@@H]12 | inactive | > 36.7 | 36.7 (≈ 63.8 µM) | > 36.7 | inactive | > 32 | inactive
22 | CCCOC(=O)[C@@]1(C)CC[C@]2(C)CC[C@]3(C)C(=CC(=O)[C@@H]4[C@@]5(C)[C@@H](O)[C@H](O)[C@H](O)C(C)(C)[C@@H]5CC[C@]43C)[C@@H]2C1 | inactive | 4.3 (≈ 7.89 µM) | 4.3 (≈ 7.89 µM) | > 34.8 | inactive | 2 (≈ 3.67 µM) | inactive
23 | CC1(C)[C@@H](O)[C@@H](O)[C@H](O)[C@]2(C)[C@H]3C(=O)C=C4[C@@H]5C[C@@](C)(C(=O)OCc6ccccc6Cl)CC[C@]5(C)CC[C@@]4(C)[C@]3(C)CC[C@@H]12 | inactive | > 50 | > 50 | > 50 | inactive | > 50 | inactive
24 | CN[C@@H]1[C@H](O[C@H]2[C@H](O[C@H]3[C@H](O)[C@@H](O)[C@H](N=C(N)N)[C@@H](O)[C@@H]3N=C(N)N)O[C@@H](C)[C@]2(O)C=O)O[C@@H](CO)[C@H](O)[C@H]1O [STREPTOMYCIN] |  |  | 5.8 (≈ 9.97 µM) | 2.9 (≈ 4.99 µM) |  |  | 
